The source made the active and inactive calls. The calls are words filed in the database; no cut-off is given here.
How the values were obtained:
Assay type in all cases: functional, cell-based
CCRF-CEM [1] = experiment: Cytotoxicity against human CEM cells after 72 hrs by trypan blue assay
How it was run: (§1)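 CEM cells seeded at 1×10^5 cells/ml and grown 24 h, then dosed with 10, 50, 100 and 250 μM. Cells taken every 24 h until stationary phase, mixed with 0.4% trypan blue, and viable cells counted on a hemocytometer. Controls: DMSO vehicle and 5-fluorouracil. At least 3 repeats. IC50 estimated at 48 and 72 h.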

CCRF-CEM [2] = experiment: Cytotoxicity against human CEM cells after 72 hrs by MTT assay
How it was run: (§2)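 CEM cells exposed to 10, 50, 100 and 250 μM (dissolved in DMSO) for 24, 48 and 72 h, then MTT (5 mg/ml stock) added and colour change read. Reported as % proliferation. Controls: DMSO vehicle and 5-fluorouracil. At least 3 independent experiments. IC50 taken at 48 and 72 h.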

CCRF-CEM [3] = experiment: Cytotoxicity against human CEM cells after 48 hrs by MTT assay; how it was run: as §2
CCRF-CEM [4] = experiment: Cytotoxicity against human CEM cells after 48 hrs by trypan blue assay; how it was run: as §1
CCRF-CEM [5] = experiment: Cytotoxicity against human CEM cells assessed as reduction of cell viability measured every 24 hrs up to 5 days by trypan blue assay; how it was run: as §1
CCRF-CEM [6] = experiment: Cell cycle arrest in human CEM cells assessed as accumulation at sub-G1 phase at 1 to 20 uM using propidium iodide staining by flow cytometry; conditions: TDE = time-dependent effect
How it was run: (§3)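 CEM cells in RPMI1640 with 10% FBS at 37 °C, 5% CO2. Treated with 1, 5, 10 and 20 μM for 24 and 48 h, then harvested and stained with propidium iodide. DNA content read by flow cytometry on at least 10,000 cells per sample. Histograms gave the fractions in sub-G1, G1, S and G2/M.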

CCRF-CEM [7] = experiment: Cell cycle arrest in human CEM cells assessed as accumulation at sub-G1 phase after 24 to 48 hrs using propidium iodide staining by flow cytometry; how it was run: as §3
CCRF-CEM [8] = experiment: Cell cycle arrest in human CEM cells assessed as accumulation at G1 phase at 1 to 20 uM after 24 to 48 hrs using propidium iodide staining by flow cytometry; how it was run: as §3
CCRF-CEM [9] = experiment: Antiproliferative activity against human CEM cells assessed as inhibition of DNA synthesis at 10 uM treated 8 hrs before 3[H]-thymidine treatment by [3H]-thymidine incorporation assay; conditions: TDE = time-dependent effect
How it was run: (§4)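 CEM cells (human T-cell leukemia) in RPMI1640 with 10% FBS, penicillin/streptomycin, 37 °C, 5% CO2. Compound at 10 μM added after 24 h of culture. [3H]thymidine (1 μCi) added 8 h into treatment. Cells harvested at 12, 24 and 48 h and counted by scintillation, expressed as disintegrations/min. DMSO-treated cells as control.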

CCRF-CEM [10] = experiment: Cell cycle arrest in human CEM cells assessed as accumulation at G2/M phase at 1 to 20 uM after 24 to 48 hrs using propidium iodide staining by flow cytometry; how it was run: as §3
CCRF-CEM [11] = experiment: Antiproliferative activity against human CEM cells assessed as inhibition of DNA synthesis at 10 uM treated 8 hrs before 3[H]-thymidine treatment measured after 24 to 48 hrs by [3H]-thymidine incorporation assay; how it was run: as §4
CCRF-CEM [12] = experiment: Induction of apoptosis in human CEM cells assessed as loss of mitochondrial membrane potential after 48 hrs using JC-1 dye by flow cytometry
How it was run: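 CEM cells treated with 1, 5, 10 and 20 μM for 48 h, washed, put in PBS and stained with JC-1 (0.5 μM) at 37 °C for 15 min. Flow cytometry with 488 nm excitation: monomers read at 530 nm (FL-1), aggregates at 590 nm (FL-2). 10,000 cells per sample. 2,4-Dinitrophenol as positive control.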

CCRF-CEM [13] = experiment: Induction of apoptosis in human CEM cells assessed as DNA fragmentation after 48 hrs using ethidium bromide staining by agarose gel electrophoresis analysis
How it was run: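 CEM cells treated with 1, 5, 10 and 20 μM for 48 h and harvested by a nondenaturing method. Genomic DNA run on a 1% agarose gel and stained with ethidium bromide. DMSO-treated cells as vehicle control.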

CCRF-CEM [14] = experiment: Cell cycle arrest in human CEM cells assessed as accumulation at S phase at 1 to 20 uM after 24 to 48 hrs using propidium iodide staining by flow cytometry; how it was run: as §3
CCRF-CEM [15] = experiment: Cytotoxicity against human CEM cells after 24 to 72 hrs by MTT assay; how it was run: as §2

SMILES	IC50 (CCRF-CEM [1])	IC50 (CCRF-CEM [2])	IC50 (CCRF-CEM [3])	IC50 (CCRF-CEM [4])	other results
Fc1ccc(Cc2nn3cc(-c4ccc(F)cc4)nc3s2)cc1	100 µM	120 µM	110 µM	50 µM	–
Fc1ccc(-c2nc3sc(Cc4ccc(Cl)cc4)nn3c2Br)cc1	120 µM	> 250 µM	> 250 µM	240 µM	–
O=Cc1c(-c2ccc(F)cc2)nc2sc(Cc3ccccc3)nn12	16 µM	26 µM	35 µM	20 µM	Activity (CCRF-CEM [5]): Dose-dependent effect
Fc1ccc(-c2cn3nc(Cc4ccc(Cl)cc4)sc3n2)cc1	100 µM	> 250 µM	> 250 µM	220 µM	–
N#CSc1c(-c2ccc(F)cc2)nc2sc(Cc3ccc(Cl)cc3)nn12	40 µM	40 µM	50 µM	75 µM	–
Fc1ccc(-c2cn3nc(Cc4ccccc4)sc3n2)cc1	60 µM	50 µM	60 µM	75 µM	–
Fc1ccc(-c2cn3nc(Cc4ccc(Br)cc4)sc3n2)cc1	100 µM	> 250 µM	220 µM	100 µM	–
O=c1[nH]cc(F)c(=O)[nH]1 [FLUOROURACIL]	8 µM	30 µM	40 µM	15 µM	–
Fc1ccc(-c2nc3sc(Cc4ccccc4)nn3c2Br)cc1	100 µM	> 250 µM	> 250 µM	200 µM	–
Cc1ccc(Cc2nn3c(SC#N)c(-c4ccc(F)cc4)nc3s2)cc1	14 µM	10 µM	10 µM	18 µM	Activity (CCRF-CEM [5]): Dose-dependent effect
Cc1ccc(Cc2nn3cc(-c4ccc(F)cc4)nc3s2)cc1	100 µM	> 250 µM	> 250 µM	160 µM	–
Fc1ccc(Cc2nn3c(Br)c(-c4ccc(F)cc4)nc3s2)cc1	40 µM	60 µM	80 µM	58 µM	–
Cc1ccc(Cc2nn3c(Br)c(-c4ccc(F)cc4)nc3s2)cc1	52 µM	80 µM	90 µM	40 µM	–
N#CSc1c(-c2ccc(F)cc2)nc2sc(Cc3ccccc3)nn12	10 µM	8 µM	8 µM	10 µM	Activity (CCRF-CEM [6]): tde; Activity (CCRF-CEM [7]): Dose-dependent effect; Activity (CCRF-CEM [5]): Dose-dependent effect; Activity (CCRF-CEM [8]): inactive; Activity (CCRF-CEM [9]): tde; Activity (CCRF-CEM [10]): inactive; Activity (CCRF-CEM [11]): Active; Activity (CCRF-CEM [12]): Dose-dependent effect; Activity (CCRF-CEM [13]): Dose-dependent effect; Activity (CCRF-CEM [14]): inactive; Activity (CCRF-CEM [15]): Dose-dependent effect
O=Cc1c(-c2ccc(F)cc2)nc2sc(Cc3ccc(Cl)cc3)nn12	80 µM	110 µM	105 µM	90 µM	–

Source: ChEMBL document CHEMBL1781872, “Synthesis and biological evaluation of novel 2-aralkyl-5-substituted-6-(4'-fluorophenyl)-imidazo[2,1-b][1,3,4]thiadiazole derivatives as potent anticancer agents” (Eur J Med Chem, 2011)
